# Source: PubChem
# Rows were chosen to be rich in hits. Some 3.7% of all compounds tested hit in one or more screens of this group.
# SR-BI uptake up = enhances SR-BI lipid uptake from DiI-HDL. AID 504775. CHO ldlA[mSR-BI] cells, DiI-HDL uptake fluorescence, 3 h; 100 = double the neutral-control signal. activation, % at 12.5 µM. 320,000 tested, 0.096% active;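 active = mean replicate activation of at least 60% and every replicate at or above 60%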;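 also: 0% = median plate neutral-control signal and 100% = twice that signal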
#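 Assay system: LDL receptor-deficient CHO ldlA cells overexpressing murine SR-BI / Medium: BSA-supplemented, HEPES-buffered Ham's F12, pH 7.4 / Probe or stimulus: DiI-labelled HDL at 10 µg/mL final / Timing: compound with DiI-HDL co-incubation, 3 h at 37 °C / Technique: bottom-read cell fluorescence after medium removal, ex 550/em 595 nm / Measure: HDL uptake via cellular fluorescence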
# AHR activator = activates the human aryl hydrocarbon receptor; P35869; AHR-responsive luciferase reporter cells, luminescence; activation, % at 5 µM; 320,000 tested, 2.5% active; AID 2796; in the data active = activation above about 47%;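 also: 0% = vehicle wells and 100% = reference agonist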
# SR-BI HDL uptake = inhibitors of mouse SR-BI mediated HDL lipid uptake; Q61009; ldlA[mSR-BI] CHO cells, DiI-HDL uptake fluorescence, 3 h; inhibition, % at 12.5 µM; 320,000 tested, 0.96% active; AID 488896;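 active = mean replicate inhibition of at least 70% and a set share of replicates each scoring 70 or more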;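 also: 0% = median of neutral control wells and 100% = median of positive control wells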
# JMJD2C inh = human JMJD2C demethylase inhibition. Q9H3R0. GST-JMJD2C(1-420) H3K9me3 demethylation, DELFIA europium. inhibition, % at 2.35 µM. 330,000 tested, 0.069% active. AID 2099;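 active = more than half of a compound's replicate wells show inhibition beyond 50%, single wells judged on their own value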;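 also: signal counts dimethyl H3K9 product captured on neutravidin plate; 0% = median of DMSO wells and 100% = 0.3 times that DMSO median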
# Target sequence (Q9H3R0 1-420 limits assumed): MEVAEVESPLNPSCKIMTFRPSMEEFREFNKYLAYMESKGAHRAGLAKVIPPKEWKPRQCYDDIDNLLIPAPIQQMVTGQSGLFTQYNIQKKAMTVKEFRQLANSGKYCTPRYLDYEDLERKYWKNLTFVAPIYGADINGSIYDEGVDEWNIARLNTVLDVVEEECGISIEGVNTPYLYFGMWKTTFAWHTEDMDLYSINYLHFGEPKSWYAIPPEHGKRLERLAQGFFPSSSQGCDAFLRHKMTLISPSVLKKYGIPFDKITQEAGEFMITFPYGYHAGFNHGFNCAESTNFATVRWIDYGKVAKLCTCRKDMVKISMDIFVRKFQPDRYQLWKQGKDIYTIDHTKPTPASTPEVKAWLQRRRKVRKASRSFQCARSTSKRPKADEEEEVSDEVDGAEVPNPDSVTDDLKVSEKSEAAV
# GAA850 FXN act = frataxin GAA850 promoter activation; 360,000 tested, 0.56% active; activation, % at 6 µM; HEK293 lucGAA850 FXN promoter luciferase reporter, 24 h; percent of 10 µM SAHA response;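 active = activation above the average of all compounds screened plus 3 SD, cutoff fixed separately per campaign, cut at about 7.5% in these data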;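 also: 0% = DMSO wells and 100% = 10 µM SAHA wells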
# * marks the source's active call; other numbers are inactive results; i = inactive; . = not tested or not shown; ! = repeats disagree.
SMILES,SR-BI uptake up,AHR activator,SR-BI HDL uptake,JMJD2C inh,GAA850 FXN act
CCc1nc(SCC(=O)NC2CC2)c2c(C)c(C)sc2n1,.,52*,.,19,2
CCSc1nnc2c(n1)[nH]c1c(C)cccc12,-3,53*,3,0,4
CCOc1ccccc1Nc1nnc(SCC(=O)N(C)C2CCS(=O)(=O)C2)s1 (stereo not drawn),-75,3,75*,-1,-1
COc1cccc(/C=N/NC(=S)Nc2cccnc2)c1,-15,58*,15,15,4
Cc1c(O)cc2c(c1O)C(=O)CC(c1ccccc1)O2 (stereo not drawn),2,79*,-2,19,1
COc1ccc(NC(=O)C(NCC(C)C)c2ccccc2)cc1Cl (stereo not drawn),11,0,-11,0,0
COc1cccc2sc(Nc3nnc(-c4ccc(F)cc4)o3)nc12,.,66*,.,-14,0
COc1ccc(-c2cc(C(=O)Nc3ccc(C(N)=O)cc3)c3ccccc3n2)cc1OC,-48,52*,48,-3,7
CSc1ccccc1C(=O)OCC(=O)Nc1c(C)n(C)n(-c2ccccc2)c1=O,.,.,.,.,-1
Cc1ccc(-c2[nH]nc(N)c2N=Nc2cccc(Cl)c2C)cc1,-84,.,84*,.,0
O=Cc1c(-c2ccc(F)cc2)nc2ccccn12,9,70*,-9,-11,2
FC(F)(F)c1ccccc1CNCc1ccc2c(c1)OCO2,-2,.,2,0,1
CCN=C(NCC)SC1CC(=O)N(CCc2ccccc2)C1=O (stereo not drawn),.,2,.,-41,-1
O=C1NC(=O)/C(=C/c2ccccc2OCc2ccccc2)S1,8,7,-8,0,1
O=C(Nc1ccc(F)c(F)c1)c1cnc(-c2ccccc2)nc1-c1ccccc1,-29,65*,29,-1,1
CCOC(=O)Cc1csc(/N=C/c2c(O)n(-c3ccc(C)c(C)c3)c(=O)c3ccccc23)n1,21,0,-21,-15,1
CC(C)n1c(/C=C/c2ccccc2)nc2ccccc21,-8,57*,8,6,3
CCN(CC)c1ccc(/C=N/NC(=O)c2cccc(S(=O)(=O)Nc3ccccc3OC)c2)cc1,-49,11,49,-2,0
CCN(CC(=O)NCc1ccc(Cl)cc1)C(=O)COc1cccc(C(F)(F)F)c1,-6,0,6,2,2
NNc1nc2sc3c(c2c(=O)n1Cc1ccccc1)CCC3,-24,5,24,3,1
CC1(C)CC2(CC(c3cccs3)c3cc(Cl)c(O)cc3O2)NC(=S)N1 (stereo not drawn),-90,-1,90*,-15,0
O=C(CCSc1ccccc1)Nc1nc2c(s1)COc1ccccc1-2,-3,52*,3,1,2
Cc1ccc(/C=C2\SC(N3CCCCC3)=NC2=O)cc1,13,71*,-13,-3,2
O=C(NCC1CCCO1)c1cn(-c2ccccc2)nc1-c1ccc(F)cc1 (stereo not drawn),-29,20,29,1,3
O=C1C=C(c2ccoc2)N2CCC[C@H]2C1,11,-4,-11,0,0
SMILES,SR-BI uptake up,AHR activator,SR-BI HDL uptake,JMJD2C inh,GAA850 FXN act
CC(Sc1nncs1)C(=O)Nc1ccc2c(c1)OCO2 (stereo not drawn),3,7,-3,-13,-1
O=C(c1ccco1)N1CCN(Cc2nnc(-c3cccc(Br)c3)o2)CC1,.,8,.,30,1
Cc1cccc(NC(=O)c2cccc(S(=O)(=O)N3CCCCC3)c2)c1,.,4,.,2,0
C[C@H](CO)N1C[C@H](C)[C@H](CN(C)Cc2ccncc2)OCc2ccccc2-c2c(n(C)c3ccccc23)C1=O,.,.,.,.,3
Cc1c(C(=O)O)sc2nc(-c3cccs3)cc(C(F)(F)F)c12,.,13,.,9,2
O=C(Cc1ccsc1)OCC(=O)c1ccccc1,2,2,-2,9,0
Nc1[nH]n(-c2ccccc2)c(=O)c1N=Nc1ccc2ncsc2c1,.,56*,.,24,-1
Cc1cccc(C)c1NC(=O)CCc1nnc2ccc(N3CCCC3)nn12,-14,2,14,-4,0
O=C(Nc1ccccc1)c1nnn(Cc2ccccc2)c1NC(=O)C(F)(F)F,22,-1,-22,46,2
N#CC(C#N)=C1c2cc(S(=O)(=O)NCCO)ccc2-c2ccc(S(=O)(=O)NCCO)cc21,197*,1,-197,9,0
CCOC(=O)c1ccc(NC(=O)CSc2nc(=O)n3cccc(C)c3n2)cc1,-2,-3,2,7,-1
NC(=O)c1c(NC(=O)c2ccc(N3C(=O)CCC3=O)cc2)sc2c1CCCC2,-75,1,75*,3,0
Cn1c(=O)n(CCc2ccccc2)c(=O)c2c1nc1n2CCCN1CCc1ccccc1,506*,83*,i,-7,-4
Cc1ccc(-c2ccc(/C=N/NC(=S)Nc3ccccc3)o2)cc1[N+](=O)[O-],-44,26,44,-3,4
COc1cccc(C(=O)NNC2=C(C(=O)C(F)(F)F)CCC2)c1,-113,16,113*,2,-1
CC(C)C[C@@H](CN1CCCC1CN1C(=S)NC[C@@H]1Cc1ccc(O)cc1)N1C[C@H](Cc2ccc(O)cc2)N(CC2CCCCC2)C1=S (stereo partly drawn),76*,.,-76,.,-4
CS(=O)(=O)N1N=C(c2ccc(Br)cc2)CC1c1ccc2c(c1)OCO2 (stereo not drawn),-9,19,9,-6,12*
O=C(/C=C/c1ccc(Cl)c([N+](=O)[O-])c1)Nc1ccc(NC(=O)c2ccco2)cc1,-35,.,35,-7,4
CCCCn1c(NC(=S)Nc2ccccc2)nc2ccccc21,-3,66*,3,-23,0
CCOC(=O)Cc1csc(NS(=O)(=O)c2ccc(SC)cc2)n1,31,-2,-31,-3,1
C=CCn1c(SCC(=O)N2CCN(C(=O)OCC)CC2)nc2c([nH]c3ccccc32)c1=O,.,.,.,.,2
O=C(COc1ccccc1/C=C1\SC(=O)NC1=O)Nc1ccccc1,-3,57*,3,-10,2
Cc1ccc(C(=O)Nc2nc3ccccc3s2)s1,-32,79*,32,3,-2
CCOc1ccccc1C(=O)Nc1cc(C)ccc1NC(=O)c1ccco1,-4,68*,4,0,-6
O=C(CSc1nnc(-c2ccccn2)n1Cc1ccccc1)N1CCOCC1,12,2,-12,0,4
CCCc1nc2c(=O)n(C)c(=O)nc-2n(C)n1,6,.,-6,.,-17
CC(=O)NC(C)(CC(=O)c1ccccc1)c1ccccc1 (stereo not drawn),-5,-1,5,-1,0
COc1cc(Cl)cc(/C=N\NC(=O)c2ccc3c(c2)OCO3)c1O,.,.,.,.,-4
CCOCCn1c(C)c(C(=O)OCC)c2cc(O)c3ccccc3c21,-73,10,73*,3,0
